The source made the active and inactive calls. The calls are words filed in the database; no cut-off is given here.
Tests used:
A549 = assay: Cytotoxicity against human A549 cells by MTT assay; assay type: functional, cell-based
Method in brief: (§1)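 MTT read-out on cancer cell lines exposed to a series of concentrations per compound (ranges spanning roughly 0.6–372.1 μM); compounds dissolved in DMSO, final DMSO 0.1%.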

[1] = Cytotoxicity against human HCT116 cells by MTT assay; assay type: functional, cell-based; settings: HCT-116; method in brief: as §1
HeLa = assay: Cytotoxicity against human HeLa cells by MTT assay; assay type: functional, cell-based; method in brief: as §1
HepG2 = assay: Cytotoxicity against human HepG2 cells by MTT assay; assay type: functional, cell-based; method in brief: as §1
Bacillus subtilis = assay: Antibacterial activity against Bacillus subtilis CMCC 63501 after 16 to 18 hrs by filter paper disk assay; assay type: functional, organism-based

Row | SMILES | IC50 (A549) [µM] | IC50 [1] [µM] | IC50 (HeLa) [µM] | IC50 (HepG2) [µM] | Activity (Bacillus subtilis)
1 | C[C@@H]1O[C@H]2CC(=O)O[C@H]2C2=C1C(=O)c1c(O)c3c(c(O)c1C2=O)[C@H]1C[C@@H](O)[C@]3(O)[C@@H](C)O1 | 1.3 | 11 | 0.7 | 6.6 | 
2 | C[C@@H]1O[C@@H](CC(=O)O)Cc2cc3c(c(O)c21)C(=O)C1=C(C3=O)[C@H]2C[C@@H](O[C@H]3CC[C@H](O)[C@H](C)O3)[C@@]1(O)[C@@H](C)O2 | 37.6 | 13.1 | 20.2 | 18.8 | 
3 | C[C@@H]1O[C@H]2CC(=O)O[C@H]2C2=C1C(=O)c1c(O)c3c(c(O)c1C2=O)[C@H]1C[C@@H](O[C@H]2CC[C@H](O)[C@H](C)O2)[C@@]3(O)[C@@H](C)O1 [GRANATICIN B] | 1.9 | 14.8 | 1.6 | 5.8 | Active
4 | C[C@@H]1O[C@@H](CC(=O)O)CC2=C1C(=O)c1c(O)c3c(c(O)c1C2=O)[C@H]1C[C@@H](O[C@H]2CC[C@H](O)[C@H](C)O2)[C@@]3(O)[C@@H](C)O1 |  |  |  |  | Active
5 | C[C@@H]1O[C@@H](CC(=O)O)Cc2cc3c(c(O)c21)C(=O)C1=C(C3=O)[C@H]2C[C@@H](O)[C@@]1(O)[C@@H](C)O2 | 197 | 179 | 297 | 148 | 
